Results gathered from unrelated publications.
Lines come from different studies, so protocols differ.
Target: 5-hydroxytryptamine receptor 2A (HTR2A, Homo sapiens, UniProt P28223)

CN(C)[C@@H]1Cc2ccccc2[C@@H](c2ccccc2)C1 (relative stereo)  Kb (inositol phosphate; antagonist): 460 nM
OC(c1ccc(F)cc1)C(F)(F)CCN1CCC(O)(c2ccc(Cl)cc2)CC1 (racemic)  Ki (cell-free assay; radioligand): 1010 nM
COc1cc2c3c(c1OC)-c1ccccc1C[C@H]3N(C)CC2  Ki (ligand displacement; radioligand; cell membranes): 150 nM
COc1cc2c3c(c1OC)-c1cc4c(cc1CC3N(C)CC2)OCO4 (centres unmarked)  Kb (calcium signal; antagonist): 830 nM
COc1ccccc1N1CCN(CCN(C(=O)C2CCCCC2)c2ccccn2)CC1  Ki (ligand displacement; radioligand; cell membranes): 331 nM
NCCc1c[nH]c2ccc(F)cc12  Ki (ligand displacement; radioligand): 3910 nM
Cc1nc2n(c(=O)c1CCN(C)CCc1c[nH]c3cc(F)ccc13)CCCC2  Ki (ligand displacement; radioligand; cell membranes): 25.8 nM
CCCCCNC(=N)N/N=C/c1c[nH]c2ccc(OC)cc12  IC50 (cell-free assay): 127 nM
CN(C)CCc1c[nH]c2ccccc12  Ki (cell-free assay): 1510 nM
c1ccc2c(C3CCNCC3)noc2c1  Ki (ligand displacement; radioligand; cell membranes): 271 nM
C[C@H](N)Cn1ccc2cc(F)c(Cl)cc21  Ki (ligand displacement; radioligand; cell membranes): 13.1 nM
CC[C@H](C)[C@H](NC(=O)[C@H](CCCNC(=N)N)NC(=O)[C@H](CC(C)C)NC(=O)[C@@H](N)Cc1ccccc1)C(=O)N[C@@H](CCCNC(=N)N)C(=O)N1CCC[C@H]1C(=O)N[C@@H](CCCCN)C(=O)O  Ki (cell-free assay; radioligand): > 10000 nM
Cc1[nH]c2ccccc2c1CCN  Ki (ligand displacement; radioligand): 7770 nM
COc1cc2c3c(c1OC)-c1ccccc1CC3NCC2 (centres unmarked)  Ki (ligand displacement; radioligand; cell membranes): 925 nM
